Screen size: about 2,300 compounds; fewer than 10 were called active.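 Rule for the calls: active = duplicate-mean ratio percent above the mean of iodide-only control wells, which defines zero, plus 5 of their SD; inactive = the rest.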 Only a sample is shown.
target: Chloride channel protein 1 (Rattus norvegicus) (UniProt P35524); assay: blockers of rat ClC-1 channel – cell-based, voltage-dependent ClC-1, selectivity assay for TMEM16A inhibitor project (AID 652236); conditions: CHO ClC-1-YFP, iodide influx fluorescence quench; at 10 µM; iodide control reads 0, buffer control 100;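 note: higher percent means stronger block of ClC-1 iodide influx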
Outline: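 material = ClC-1 CHO cells with mutant YFP H148Q/I152L | buffer or medium = HBSS-HEPES pH 7.4, sodium gluconate substituted for NaCl | times = 20 min room-temperature pre-incubation, 10 s baseline, 50 s post-iodide reads | signal = kinetic iodide-induced YFP fluorescence quench, 1 Hz | control set = buffer-only controls and iodide controls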

Chain of Chloride channel protein 1 (Rattus norvegicus) (P35524 whole entry, looked up): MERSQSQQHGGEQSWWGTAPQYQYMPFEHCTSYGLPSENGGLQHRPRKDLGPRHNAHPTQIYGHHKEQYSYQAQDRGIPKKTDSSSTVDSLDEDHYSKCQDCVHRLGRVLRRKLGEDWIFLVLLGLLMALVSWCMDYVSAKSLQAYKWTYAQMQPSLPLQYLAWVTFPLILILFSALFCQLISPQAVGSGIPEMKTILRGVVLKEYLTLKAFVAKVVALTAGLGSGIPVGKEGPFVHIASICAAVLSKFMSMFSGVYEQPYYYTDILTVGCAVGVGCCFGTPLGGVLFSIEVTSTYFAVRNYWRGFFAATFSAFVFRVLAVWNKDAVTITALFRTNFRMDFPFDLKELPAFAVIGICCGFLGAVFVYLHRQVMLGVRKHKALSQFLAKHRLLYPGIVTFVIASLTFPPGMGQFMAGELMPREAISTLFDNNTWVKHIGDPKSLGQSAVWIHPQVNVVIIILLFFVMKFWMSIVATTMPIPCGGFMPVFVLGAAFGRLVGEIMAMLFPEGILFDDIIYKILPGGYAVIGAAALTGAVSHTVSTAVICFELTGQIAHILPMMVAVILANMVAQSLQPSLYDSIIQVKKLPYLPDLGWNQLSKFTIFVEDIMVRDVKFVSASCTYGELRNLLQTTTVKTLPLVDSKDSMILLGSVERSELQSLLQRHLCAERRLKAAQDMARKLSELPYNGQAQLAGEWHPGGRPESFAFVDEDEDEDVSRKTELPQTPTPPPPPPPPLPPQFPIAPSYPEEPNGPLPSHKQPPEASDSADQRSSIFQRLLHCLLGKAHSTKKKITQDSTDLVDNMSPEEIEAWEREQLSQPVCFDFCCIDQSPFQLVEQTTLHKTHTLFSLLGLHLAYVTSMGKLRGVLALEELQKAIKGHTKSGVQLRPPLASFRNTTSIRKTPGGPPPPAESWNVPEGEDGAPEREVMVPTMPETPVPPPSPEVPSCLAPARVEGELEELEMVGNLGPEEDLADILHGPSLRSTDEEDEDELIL

Ratio percent, inactive:
Cc1nc(CNS(=O)(=O)c2ccc(Oc3ccccc3)cc2)cs1 -6.5%
S=C(NCc1cccs1)Nc1ccc(Cl)cc1 -12.5%
N#CC1=C(SCc2ccccc2)NC(=O)C(C#N)C12CCCC2 (stereo unspecified) -12.5%
C=CCSc1nsc(NC(=O)Nc2cccc(C(C)=O)c2)n1 -15.5%
O=C(Nc1nc(-c2ccc3c(c2)OCO3)cs1)c1ccncc1 -13.5%
CCC(=O)Nc1ccc2nc(C)n(Cc3ccccc3Cl)c(=O)c2c1 -2%
O=C(N/N=C/c1cc(Cl)cc([N+](=O)[O-])c1O)C(O)(c1ccccc1)c1ccccc1 -7%
O=S1(=O)CCN(Cc2ccccc2Cl)CC1 -3.5%
O=C(NC(=S)Nc1ccccc1C(=O)O)c1ccc(-c2ccc(Br)cc2)o1 -15%
O=C(COC(=O)CCc1c[nH]c(=O)[nH]1)Nc1ccccc1Cl -14%
c1ccc(-c2nnc(SCc3nc4ccccc4[nH]3)o2)cc1 -14%
O=C1c2ccccc2C(Nc2ccc3c(c2)OCCO3)N1Cc1ccco1 (stereo unspecified) -13%
Cc1ccc(NC(=O)CN(C)CC(=O)Nc2cccc(F)c2)cc1[N+](=O)[O-] -20.5%
COC(=O)c1ccc(COC(=O)c2c(C)nn(Cc3ccccc3Cl)c2Cl)o1 -2%
CCn1nccc1C(=O)Nc1ccc(S(=O)(=O)NC23CC4CC(CC(C4)C2)C3)cc1 -8.5%
COc1ccc2[nH]cc(/C=C(/C#N)S(=O)(=O)c3ccccc3)c2c1 -11.5%
CC1=NN(c2cccc(Cl)c2)C(=O)C12CC(C)=C(C)CS2 (stereo unspecified) -13.5%
O=C(CSCc1ccc(Cl)cc1)N1CCN(Cc2ccc3c(c2)OCO3)CC1 2.5%
COc1ccc(CCC(=O)c2ccc(OC)cc2)cc1 -4%
Fc1ccc2[nH]c3c(N4CCSCC4)ncnc3c2c1 -36.5%
O=C(CNCCC1=CCCCC1)Nc1ccccc1N1CCCCCC1 -9%
CN(C)c1cc[n+](Cc2ccccc2)cc1 -5%
Cc1ccc(-n2[nH]c(C)c(/C=N/N3C(=O)c4cccc5cccc(c45)C3=O)c2=O)cc1 -16%
Cc1nc(SCC(=O)N2CCc3ccccc3C2)c2c(C)c(C)sc2n1 -16%
O=C(NCCc1ccc2c(c1)OCCO2)c1cc2ccccc2o1 -21%
Cc1ccc(F)cc1NC(=O)Cc1nn(C)c(=O)c2ccccc12 -14%
Cc1ccc(N)cc1-n1c(C)ccc1C -8%
CCOC(=O)C(Sc1ncc(C#N)c(N)n1)C(C)C (stereo unspecified) -18%
Fc1ccc(CSc2nnc(-c3cc4c(s3)-c3ccccc3CC4)o2)cc1 -3%
N#Cc1nc(COc2ccc(-c3ccccc3)cc2)oc1NCc1cccnc1 -19%
Cc1nc2c(C(=O)NCc3ccc4c(c3)OCO4)c[nH]n2c(=O)c1Cc1ccccc1F -1.5%
COc1cc(CC(=O)Nc2nc(-c3ccc(F)c(F)c3)cs2)cc(OC)c1OC -7%
CN(Cc1cccnc1)C(=O)c1cc(COc2ccc3ncccc3c2)on1 -24%
Cc1ccc(-c2noc(CSc3nnnn3-c3ccccc3)n2)cc1 -1.5%
S=C(NCc1ccc(Cl)cc1)NC12CC3CC(CC(C3)C1)C2 -20.5%
Cc1[nH]n(-c2cccc(Cl)c2)c(=O)c1-c1ccc(Cl)cc1 -15%
COC(=O)c1ccc(NC(=O)c2ccccc2NS(=O)(=O)c2ccccc2)cc1 -22.5%
Cc1noc(C)c1COC(=O)c1cc2ccccc2cc1O -10.5%
CCOC(=O)N1CC=C2C(C#N)=C(N)C(C#N)(C#N)[C@H](c3cccs3)[C@H]2C1 -6.5%
CCOC(=O)c1cccc(NC(=O)CCn2nnc3ccccc32)c1 -15%
COc1cccc(CNS(=O)(=O)c2ccc3c(c2)CC(C)N3C(=O)C2CCC2)c1 (stereo unspecified) -19.5%
O=C(Nc1cccc(S(=O)(=O)Nc2ccc(Cl)cc2)c1)c1ccc2c(c1)OCCO2 -24.5%
Cc1nc2ccccc2cc1OCc1ccc(F)cc1 -17%
CCCC(=O)Nc1ccccc1N1CCN(C(=O)c2ccccc2)CC1 -12.5%
CC1CCN(C(=O)c2ccc(CSc3ccc(Cl)cc3)cc2)CC1 -22.5%
CC(=O)c1c(C)[nH]c(C(=O)COC(=O)c2cccc(S(=O)(=O)N(C)c3ccccc3)c2)c1C -31%
CN1c2ccc(C=O)c3c(C=O)ccc(c23)N(C)C1(C)C -24.5%
COc1ccc(C(=O)NC2CCCc3c2cnn3-c2cccc(C)c2C)c(OC)n1 (stereo unspecified) -21.5%
COc1ccc(CNc2nnnn2C)cc1 -10.5%
CCOC(=O)C1=C(CN2CCc3ccccc32)NC(=O)NC1c1cccc([N+](=O)[O-])c1 (stereo unspecified) -12%
CSc1nnc2c(n1)OC(c1ccsc1)N(C(C)=O)c1ccccc1-2 (stereo unspecified) -3.5%
Cc1nc(C)c(-c2csc(NCCc3ccccc3)n2)s1 -9%
CSc1nsc(NC(=O)Nc2ccccc2)n1 -7.5%
N#Cc1nc(N)nc(N(c2ccccc2)c2ccccc2)n1 -2%
CCCc1cc(=S)n2c([nH]c3ccccc32)c1C#N -9.5%
C=CCn1c(SCC(=O)Nc2nc3ccccc3s2)nnc1-c1ccccc1O -17.5%
CCCCNC(=O)CSc1nc2n[nH]c(C)c2c(=N)n1-c1cccc(Cl)c1C -4.5%
COc1ccc(OCC(=O)NCCc2ccc(S(N)(=O)=O)cc2)cc1 -14%
O=c1cc(C(F)(F)F)[nH]c(=O)n1C1CCCCC1 0%
Cc1ccc(-n2ncc3c(N4CCN(c5ccc(F)cc5)CC4)ncnc32)c(C)c1 -13%
Cc1cccc(N=Nc2c(O)[nH]c3ccc(F)cc23)c1 2.5%
Cc1ccc(C)c(N2CCN(C(=O)CCCCn3c(=O)[nH]c4ccccc4c3=O)CC2)c1 -2%
CC(C)CNC(=S)NNC(=O)c1nn(C)cc1Cl -14%
CCOC(=O)N1CCN(C(=O)c2ccc3c(c2)N(Cc2ccc(C)cc2)CCS3)CC1 -13%
Cc1ccc(C)c(N2CCN(S(=O)(=O)c3ccc4c(c3)oc(=O)n4C)CC2)c1 -27.5%
COc1ccc(-n2c(C)cc(C(=O)CSc3nnc(-c4cccs4)o3)c2C)cc1 -7%
Cn1c(CN2CCOCC2)nc2cc(NC(=O)c3ccc(Cl)cc3)ccc21 -9%
Cc1ccc2c(c1)N(S(=O)(=O)c1cc(-c3cc(C)no3)ccc1C)CCO2 -4%
Cc1ccc(N2C(=O)S/C(=C/c3cn(C)c4ccccc34)C2=O)cc1 -10%
CCCCn1ccnc1C(=O)c1cccc(S(=O)(=O)N2c3ccccc3CC2C)c1 (stereo unspecified) -3%
CCN(CC)S(=O)(=O)c1ccc(N(C)Cc2ccc(C(F)(F)F)cc2)nc1 -9%
O=C(COc1ccccc1)NCc1ccc2c(c1)OCO2 -4.5%
Cc1ccc(C(=O)O)cc1-c1ccc(/C=C2\SC(=O)N(CC(=O)Nc3ccc4c(c3)OCO4)C2=O)o1 -5.5%
COc1ccc(CN(C)C(=O)CC(c2ccccc2)c2ccccc2)cc1 -8.5%
CC(=O)c1cc(CN2CCC(C(=O)Nc3cccc(-c4cscn4)c3)CC2)cs1 -16.5%
O=C1NC(=O)C2C1C(c1ccc([N+](=O)[O-])cc1)=NN2Cc1ccccc1 (stereo unspecified) -32%
